The text below walks through data of ChEMBL document CHEMBL4368913, “Design, Synthesis, and Biological Evaluation of 6-Substituted Thieno[3,2- d]pyrimidine Analogues as Dual Epidermal Growth Factor Receptor Kinase and Microtubule Inhibitors” (J Med Chem, 2019).

Usually IC50 stands for the concentration that gives 50% inhibition. As a reminder, the inhibition is the share of the control response that was lost under treatment.

One assay deals with A549. In words: Antiproliferative activity against human A549 cells after 72 hrs by MTT assay. Format: functional, cell-based. To be noted: A549, 72 h. (Tetrazolium assays rely on reduction of a dye to a coloured formazan, in cell work by metabolically active cells.)
For the next assay, the system named is HT-29. Nature of the assay: Antiproliferative activity against human HT-29 cells after 72 hrs by MTT assay. To be noted: HT-29, 72 h. Format: functional, cell-based.
For the next assay, the system named is RS4-11. In words: Antiproliferative activity against human RS4:11 cells after 72 hrs by MTT assay. The format is functional, cell-based. To be noted: RS4-11, 72 h. The essentials:
(§1)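 Cells in medium with 10% FBS, seeded at 8×10^3 per well, 18 h at 37 °C, 5% CO2, then graded compound concentrations (DMSO ≤0.25%) for 72 h. Viability by MTT. […] Mean ± SE of dose-response curves from at least three independent experiments.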

A further assay deals with Jurkat. In words: Antiproliferative activity against human Jurkat cells after 72 hrs by MTT assay. The format is functional, cell-based. The procedure, abridged:
as §1

Another assay has as its system HeLa. Nature of the assay: Antiproliferative activity against human HeLa cells after 72 hrs by MTT assay. The format is functional, cell-based.
Another assay deals with B16. In words: Antitumor activity against mouse B16 cells allografted in C57BL/6 mouse assessed as reduction in tumor burden at 30 mg/kg, ip dosing starting on day 9 post tumor injection administered […] on day 9,11, 13 and 15 relative to control. Details: scale not given: the % may be the effect or the level left. The format is functional. The procedure, abridged:
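Male C57BL/6 mice, six weeks old, given 2.5×10^5 BL6-B16 murine melanoma cells subcutaneously in the dorsolateral flank in PBS. Once tumours were palpable, compound in 50 µL DMSO was given intraperitoneally every other day from day 9 (days 9, 11, 13, 15); controls received vehicle. Tumour volume compared with control; 5 animals per group; mean ± SEM.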

Assay [1] concerns the target T1, Vascular endothelial growth factor receptor 2 (Homo sapiens, UniProt P35968). In words: Inhibition of VEGFR2 (unknown origin).
In another assay the target is Tubulin (Bos taurus, UniProt Q6B856+Q862L2+Q862F3). Nature of the assay: Inhibition of bovine brain tubulin polymerization after 20 mins. The essentials: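 Bovine brain tubulin (10 μM) preincubated with varying compound concentrations in 0.8 M monosodium glutamate, pH 6.6, at 30 °C, then chilled to 0 °C. 0.4 mM GTP added, mixtures warmed to 30 °C, assembly followed by turbidity at 350 nm.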

Assay [2] addresses Epidermal growth factor receptor (Homo sapiens, UniProt P00533). Nature of the assay: Inhibition of wild type EGFR (unknown origin) by bioluminescent ADP-glo kinase assay.
The next assay deals with Tubulin (Bos taurus) (UniProt Q6B856+Q862L2+Q862F3). Nature of the assay: Inhibition of [3H]-colchicine binding to bovine brain tubulin at 1 to 5 uM after 20 mins relative to control. The procedure, abridged:
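Colchicine-binding inhibition in mixtures of 1 μM tubulin, 5 μM [3H]colchicine and test compound at 1 or 5 μM.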

The target of assay [3] is T1, Vascular endothelial growth factor receptor 2. Nature of the assay: Inhibition of wild type VEGFR2 (unknown origin) by bioluminescent ADP-glo kinase assay.

Sequence of Epidermal growth factor receptor (P00533 whole entry): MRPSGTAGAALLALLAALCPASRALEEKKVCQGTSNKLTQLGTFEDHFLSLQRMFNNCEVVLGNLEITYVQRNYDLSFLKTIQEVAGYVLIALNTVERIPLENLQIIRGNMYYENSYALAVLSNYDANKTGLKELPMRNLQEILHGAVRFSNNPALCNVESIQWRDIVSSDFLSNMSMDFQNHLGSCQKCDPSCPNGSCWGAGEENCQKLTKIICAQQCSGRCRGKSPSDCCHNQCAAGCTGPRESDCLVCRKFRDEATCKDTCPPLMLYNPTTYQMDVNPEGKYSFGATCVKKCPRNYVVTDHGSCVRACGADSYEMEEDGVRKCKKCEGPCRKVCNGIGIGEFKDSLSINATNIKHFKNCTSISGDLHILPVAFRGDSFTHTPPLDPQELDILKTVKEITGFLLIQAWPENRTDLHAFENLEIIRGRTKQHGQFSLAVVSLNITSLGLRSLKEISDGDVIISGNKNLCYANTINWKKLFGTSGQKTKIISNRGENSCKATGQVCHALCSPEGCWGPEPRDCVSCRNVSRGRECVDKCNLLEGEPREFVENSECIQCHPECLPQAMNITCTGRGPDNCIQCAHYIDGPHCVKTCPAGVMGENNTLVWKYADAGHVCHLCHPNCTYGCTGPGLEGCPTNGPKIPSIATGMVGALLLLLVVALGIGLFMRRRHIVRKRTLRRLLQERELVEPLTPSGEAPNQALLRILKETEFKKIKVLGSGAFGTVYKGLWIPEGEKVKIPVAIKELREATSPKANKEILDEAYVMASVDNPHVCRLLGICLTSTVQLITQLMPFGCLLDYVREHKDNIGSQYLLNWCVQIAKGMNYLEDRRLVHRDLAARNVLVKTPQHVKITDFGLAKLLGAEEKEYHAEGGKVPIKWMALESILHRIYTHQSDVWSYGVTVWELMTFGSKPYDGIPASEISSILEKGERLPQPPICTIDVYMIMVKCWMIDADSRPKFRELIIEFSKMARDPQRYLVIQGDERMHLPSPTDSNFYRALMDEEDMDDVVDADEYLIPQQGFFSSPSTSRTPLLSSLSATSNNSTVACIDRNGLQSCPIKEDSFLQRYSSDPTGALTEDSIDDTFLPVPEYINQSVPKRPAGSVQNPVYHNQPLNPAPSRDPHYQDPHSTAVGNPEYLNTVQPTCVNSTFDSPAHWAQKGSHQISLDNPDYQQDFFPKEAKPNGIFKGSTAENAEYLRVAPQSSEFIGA
T1 sequence (P35968 whole entry): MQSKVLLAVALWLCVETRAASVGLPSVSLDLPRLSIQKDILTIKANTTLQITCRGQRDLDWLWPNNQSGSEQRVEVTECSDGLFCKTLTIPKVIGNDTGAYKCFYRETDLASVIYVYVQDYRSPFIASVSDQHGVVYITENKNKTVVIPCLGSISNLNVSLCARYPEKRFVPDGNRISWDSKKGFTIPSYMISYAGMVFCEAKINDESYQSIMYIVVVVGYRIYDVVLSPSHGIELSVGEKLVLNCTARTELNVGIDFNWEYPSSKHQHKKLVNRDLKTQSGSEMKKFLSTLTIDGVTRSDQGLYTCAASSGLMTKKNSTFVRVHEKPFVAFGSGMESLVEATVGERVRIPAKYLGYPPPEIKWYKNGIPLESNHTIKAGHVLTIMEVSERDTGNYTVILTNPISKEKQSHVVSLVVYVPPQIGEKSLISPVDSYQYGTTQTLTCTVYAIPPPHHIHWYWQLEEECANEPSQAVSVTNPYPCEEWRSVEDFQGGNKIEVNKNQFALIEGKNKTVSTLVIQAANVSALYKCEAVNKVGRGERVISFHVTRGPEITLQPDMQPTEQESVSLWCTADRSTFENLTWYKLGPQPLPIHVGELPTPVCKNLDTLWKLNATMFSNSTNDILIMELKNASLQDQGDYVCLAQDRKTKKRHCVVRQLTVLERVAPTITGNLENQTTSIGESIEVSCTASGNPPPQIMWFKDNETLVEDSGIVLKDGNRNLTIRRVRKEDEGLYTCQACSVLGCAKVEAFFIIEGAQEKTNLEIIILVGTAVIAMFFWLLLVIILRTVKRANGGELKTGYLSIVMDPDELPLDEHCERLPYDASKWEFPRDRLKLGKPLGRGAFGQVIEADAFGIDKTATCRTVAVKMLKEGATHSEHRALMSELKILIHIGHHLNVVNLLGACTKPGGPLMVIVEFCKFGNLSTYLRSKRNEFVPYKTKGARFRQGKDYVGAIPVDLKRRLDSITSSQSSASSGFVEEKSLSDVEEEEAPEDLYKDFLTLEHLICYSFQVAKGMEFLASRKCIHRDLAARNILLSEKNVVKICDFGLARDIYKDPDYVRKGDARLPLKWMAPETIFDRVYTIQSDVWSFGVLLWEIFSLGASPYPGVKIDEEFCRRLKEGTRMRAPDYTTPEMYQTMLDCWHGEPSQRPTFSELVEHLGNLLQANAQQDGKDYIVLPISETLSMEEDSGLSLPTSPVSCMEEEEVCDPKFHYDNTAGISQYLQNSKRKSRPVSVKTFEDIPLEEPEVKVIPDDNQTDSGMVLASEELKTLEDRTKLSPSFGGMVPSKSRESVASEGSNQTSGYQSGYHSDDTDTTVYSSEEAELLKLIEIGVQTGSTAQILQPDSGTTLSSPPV

For `COc1cccc(-c2cc3ncnc(Nc4cc(OC)c(OC)c(OC)c4)c3s2)c1`, the IC50 in the assay on A549 stood at 8800 nM; in the assay on HT-29 it was 3300 nM; in the assay with RS4-11, 5400 nM; in the assay with Jurkat, 3000 nM; with HeLa, 3200 nM.

As to `COc1ccc(/C=C\c2cc(OC)c(OC)c(OC)c2)cc1O` [COMBRETASTATIN A4], the IC50 in the assay with RS4-11 is 1 nM.

With `COc1ccc(/C=C\c2cc(OC)c(OC)c(OC)c2)cc1OP(=O)([O-])[O-].[Na+].[Na+]` [FOSBRETABULIN DISODIUM], the Activity in the assay on B16 worked out at 34.9%.

Consider `COc1cc(Nc2ncnc3cc(-c4ccc(F)cc4)sc23)cc(OC)c1OC`, for which the IC50 came out at 13500 nM with A549; 1900 nM in the assay with HT-29; 1900 nM in the assay on RS4-11; 260 nM with Jurkat; 450 nM with HeLa.

On to `c1ccc(-c2cc3ncnc(Nc4ccc5[nH]ccc5c4)c3s2)cc1`, for which the IC50 in assay [1] was found to be 80 nM.

As to `COc1cc(Nc2ncnc3cc(-c4ccc(Cl)cc4)sc23)cc(OC)c1OC`, the IC50 in the assay with A549 was 600 nM; in the assay on HT-29, 87 nM; in the assay with RS4-11, 5 nM; against Tubulin, 3300 nM; in [2] it was 273 nM; with Jurkat, 3 nM. The molecule further gave an IC50 in the assay with HeLa of 90 nM. On Tubulin (Bos taurus), this molecule displayed an inhibition of 36%.

Consider `COc1ccc(-c2cc3ncnc(Nc4cc(OC)c(OC)c(OC)c4)c3s2)cc1`, for which the IC50 in the assay with A549 was 430 nM; in the assay with HT-29 it was 60 nM; in the assay on RS4-11, 4 nM; against Tubulin, 2800 nM; in assay [3], > 1000 nM; in assay [2] it was 52 nM. The IC50 amounted to 5 nM in the assay on Jurkat and 170 nM with HeLa. This molecule yielded an inhibition at Tubulin (Bos taurus) of 31%.
